Laboratory results: ChEMBL document CHEMBL1129433, “On the bioisosteric potential of diazines: diazine analogues of the combined thromboxane A2 receptor antagonist and synthetase inhibitor Ridogrel” (J Med Chem, 1996)

Legend:
[1] = species on record: Homo sapiens; assay: Inhibition of collagen-induced platelet aggregation in human platelet rich plasma; format: functional
Method in brief: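 PRP and PPP were prepared from human blood by centrifugation at 1000 rpm and 4000 rpm respectively, each for 10 min at 10 °C. PRP was adjusted to […]. Collagen was 0.53 µg/mL final. Optical density of stirred PRP was recorded for 4 min, at least in duplicate. PRP and PPP set 0% and 100% light transmission. EC50 was taken from the concentration–inhibition curve.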

[2] = target: T1, Thromboxane A2 receptor (Homo sapiens, UniProt P21731); assay: TXA2 receptor antagonism, measured by the displacement of [3H]SQ29,548 from the PGH-2/TXA-2 receptor on human platelets; format: functional
T1 sequence (P21731 whole entry): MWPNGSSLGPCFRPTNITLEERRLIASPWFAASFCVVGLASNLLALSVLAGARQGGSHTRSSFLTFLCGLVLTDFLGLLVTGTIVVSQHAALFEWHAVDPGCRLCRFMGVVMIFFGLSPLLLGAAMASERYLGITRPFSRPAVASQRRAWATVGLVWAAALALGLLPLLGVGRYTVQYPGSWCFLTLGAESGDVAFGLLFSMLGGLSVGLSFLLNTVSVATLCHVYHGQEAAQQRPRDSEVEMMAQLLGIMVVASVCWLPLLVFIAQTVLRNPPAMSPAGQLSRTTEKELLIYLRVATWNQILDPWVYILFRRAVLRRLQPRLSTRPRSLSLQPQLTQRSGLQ
Method in brief: (§1)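 Human gel-filtered platelets were used. Nonspecific binding was defined with U 46,619 at 30 µM final in place of the test compound. IC50 is the concentration giving 50% displacement of [³H]SQ 29,548.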

[3] = target: T2, Thromboxane-A synthase (Homo sapiens, UniProt P24557); assay: TXA2 synthetase inhibition measured by the inhibition of TXB2 formation by human gel-filtered platelets incubated with [14C]arachidonic acid
T2 sequence (P24557 whole entry): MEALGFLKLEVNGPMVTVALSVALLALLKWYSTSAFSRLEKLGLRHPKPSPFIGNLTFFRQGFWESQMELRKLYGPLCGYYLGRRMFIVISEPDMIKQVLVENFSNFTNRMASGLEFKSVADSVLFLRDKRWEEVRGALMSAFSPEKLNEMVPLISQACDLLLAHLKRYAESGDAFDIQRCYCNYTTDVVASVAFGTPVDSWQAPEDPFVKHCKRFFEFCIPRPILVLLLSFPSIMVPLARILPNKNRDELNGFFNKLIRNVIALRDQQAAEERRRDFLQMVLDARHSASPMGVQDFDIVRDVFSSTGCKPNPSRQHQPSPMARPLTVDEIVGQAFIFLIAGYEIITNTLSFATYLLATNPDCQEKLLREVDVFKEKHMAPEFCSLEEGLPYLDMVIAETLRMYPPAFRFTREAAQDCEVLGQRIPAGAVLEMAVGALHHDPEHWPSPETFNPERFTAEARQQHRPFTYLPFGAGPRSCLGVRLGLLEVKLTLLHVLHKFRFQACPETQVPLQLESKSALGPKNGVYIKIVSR

[4] = species on record: Homo sapiens; assay: In vitro inhibition of collagen-induced platelet aggregation in human platelet-rich plasma (PRP) at 273 uM; format: functional
[5] = species on record: Homo sapiens; assay: In vitro inhibition of collagen-induced platelet aggregation in human platelet-rich plasma (PRP) at 291 uM; format: functional
[6] = species on record: Homo sapiens; assay: In vitro inhibition of collagen-induced platelet aggregation in human platelet-rich plasma (PRP) at 278uM; format: functional
[7] = target: T1, Thromboxane A2 receptor; assay: TXA2 receptor antagonism, measured by the displacement of [3H]SQ-29548 from the PGH-2/TXA-2 receptor on human platelets; format: functional; method in brief: as §1

Structure (SMILES) | EC50 [1] [µM] | IC50 [2] [µM] | IC50 [3] [µM] | other results
O=C(O)CCCCCO/N=C(\c1ccccc1)c1ccncn1 | 112 | 5 | > 10 | –
O=C(O)CCCCO/N=C(/c1cncnc1)c1cccc(C(F)(F)F)c1 | 32 | 1.5 | 0.039 | –
O=C(O)CCCCO/N=C(\c1cccc(C(F)(F)F)c1)c1cnccn1 | 190 | 11 | 0.006 | –
O=C(O)CCCCO/N=C(\c1ccccc1)c1ncccn1 | – | – | > 100 | inhibition at 273 µM [4]: 0%
O=C(O)CCCCCO/N=C(/c1ccccc1)c1ccncn1 | 236 | 25 | > 10 | –
O=C(O)CCCCCO/N=C(\c1cccc(C(F)(F)F)c1)c1cnccn1 | 251 | – | – | –
O=C(O)CCCCCO/N=C(/c1cccc(C(F)(F)F)c1)c1ccncn1 | 184 | – | – | –
O=C(O)CCCCCO/N=C(\c1cccc(C(F)(F)F)c1)c1ccncn1 | 25 | 1.1 | > 10 | –
O=C(O)CCCCCO/N=C(\c1cccc(C(F)(F)F)c1)c1cccnn1 | 241 | – | – | –
O=C(O)CCCCCO/N=C(/c1ccccc1)c1cncnc1 | 127 | 8.8 | > 10 | –
O=C(O)CCCCO/N=C(\c1cccc(C(F)(F)F)c1)c1cccnn1 | 78 | 10 | > 100 | –
O=C(O)CCCO/N=C(/c1ccccc1)c1ccncn1 | – | – | – | inhibition at 273 µM [4]: 38%
O=C(O)CCCCCO/N=C(\c1cccc(C(F)(F)F)c1)c1ncccn1 | 291 | – | – | –
O=C(O)CCCO/N=C(/c1ccccc1)c1cncnc1 | – | – | – | inhibition at 273 µM [4]: 17%
O=C(O)CCCCO/N=C(\c1ccccc1)c1cnccn1 | 91 | 47 | 0.079 | –
O=C(O)CCCCO/N=C(/c1cccc(C(F)(F)F)c1)c1ncccn1 | 214 | 52 | > 10 | –
O=C(O)CCCCO/N=C(\c1ccccc1)c1ccnnc1 | 227 | 33 | 0.26 | –
O=C(O)CCCO/N=C(/c1ccccc1)c1ccnnc1 | – | – | – | inhibition at 273 µM [4]: 21%
O=C(O)CCCCO/N=C(\c1cccc(C(F)(F)F)c1)c1ncccn1 | 272 | 99 | > 10 | –

Structure (SMILES) | EC50 [1] [µM] | IC50 [2] [µM] | IC50 [3] [µM] | other results
O=C(O)CCCCO/N=C(/c1ccccc1)c1cnccn1 | 94 | 24 | 0.62 | –
O=C(O)CCCCO/N=C(/c1ccccc1)c1ccnnc1 | 163 | 13 | 8.8 | –
O=C(O)CCCCCO/N=C(/c1cccc(C(F)(F)F)c1)c1cnccn1 | – | – | – | inhibition at 291 µM [5]: 47%
O=C(O)CCCO/N=C(/c1ccccc1)c1cccnn1 | – | – | – | inhibition at 273 µM [4]: 2%
O=C(O)CCCO/N=C(\c1ccccc1)c1cccnn1 | – | – | – | inhibition at 273 µM [4]: 4%
O=C(O)CCCO/N=C(\c1ccccc1)c1ccncn1 | – | – | – | inhibition at 273 µM [4]: 34%
O=C(O)CCCO/N=C(/c1ccccc1)c1ncccn1 | – | – | – | inhibition at 273 µM [4]: 0%
O=C(O)CCCCO/N=C(/c1ccccc1)c1ncccn1 | – | – | > 10 | inhibition at 273 µM [4]: 0%
O=C(O)CCCCO/N=C(/c1ccccc1)c1cccnn1 | 217 | 71 | > 100 | –
O=C(O)CCCCCO/N=C(/c1ccccc1)c1ncccn1 | – | – | – | inhibition at 273 µM [4]: 0%
O=C(O)CCCCCO/N=C(\c1ccccc1)c1ccnnc1 | 59 | 7.1 | 3.8 | –
O=C(O)CCCCO/N=C(/c1cccc(C(F)(F)F)c1)c1cnccn1 | 65 | 1.5 | 2.9 | –
O=C(O)CCCCCO/N=C(\c1ccccc1)c1cccnn1 | 203 | – | – | –
O=C(O)CCCCCO/N=C(/c1ccccc1)c1cnccn1 | 216 | – | – | –
O=C(O)CCCCCO/N=C(\c1ccccc1)c1cnccn1 | 131 | – | – | –
O=C(O)CCCCCO/N=C(\c1cncnc1)c1cccc(C(F)(F)F)c1 | 291 | – | – | –
O=C(O)CCCCO/N=C(\c1ccccc1)c1cncnc1 | – | 20 | 0.075 | inhibition at 278 µM [6]: 40%
O=C(O)CCCCO/N=C(\c1ccccc1)c1ccncn1 | 274 | 30 | > 100 | –
O=C(O)CCCCO/N=C(/c1ccnnc1)c1cccc(C(F)(F)F)c1 | 52 | 6 | 0.016 | –

Structure (SMILES) | EC50 [1] [µM] | IC50 [2] [µM] | IC50 [3] [µM] | other results
O=C(O)CCCO/N=C(\c1ccccc1)c1ncccn1 | – | – | – | inhibition at 273 µM [4]: 0%
O=C(O)CCCCO/N=C(\c1cccc(C(F)(F)F)c1)c1ccncn1 | 19 | 1.4 | > 10 | –
O=C(O)CCCO/N=C(\c1ccccc1)c1ccnnc1 | 245 | – | – | –
O=C(O)CCCCCO/N=C(/c1ccccc1)c1ccnnc1 | 81 | 7.7 | > 10 | –
O=C(O)CCCCO/N=C(/c1ccccc1)c1ccncn1 | 255 | 25 | > 100 | –
O=C(O)CCCCCO/N=C(/c1ccccc1)c1cccnn1 | 204 | – | – | –
O=C(O)CCCCCO/N=C(/c1ccnnc1)c1cccc(C(F)(F)F)c1 | 186 | 29 | 0.693 | –
O=C(O)CCCO/N=C(\c1ccccc1)c1cncnc1 | – | – | – | inhibition at 273 µM [4]: 46%
O=C(O)CCCO/N=C(/c1ccccc1)c1cnccn1 | – | – | – | inhibition at 273 µM [4]: 19%
O=C(O)CCCCO/N=C(/c1ccccc1)c1cncnc1 | 191 | 7.2 | 0.573 | –
O=C(O)CCCCO/N=C(\c1ccnnc1)c1cccc(C(F)(F)F)c1 | 30 | 1.8 | 6.63 | –
O=C(O)CCCCCO/N=C(\c1ccccc1)c1ncccn1 | – | – | – | inhibition at 273 µM [4]: 0%
O=C(O)CCCO/N=C(\c1ccccc1)c1cnccn1 | – | – | – | inhibition at 273 µM [4]: 47%
O=C(O)CCCCCO/N=C(/c1cncnc1)c1cccc(C(F)(F)F)c1 | 200 | – | – | –
O=C(O)CCCCO/N=C(\c1ccccc1)c1cccnn1 | – | – | > 100 | inhibition at 278 µM [6]: 47%; IC50 [7]: 104 µM
O=C(O)CCCCO/N=C(/c1cccc(C(F)(F)F)c1)c1ccncn1 | 71 | 2.5 | > 100 | –
O=C(O)CCCCO/N=C(\c1cncnc1)c1cccc(C(F)(F)F)c1 | 12 | 0.36 | 6.1 | –
O=C(O)CCCCCO/N=C(\c1ccnnc1)c1cccc(C(F)(F)F)c1 | – | 21 | > 10 | inhibition at 291 µM [5]: 26%
O=C(O)CCCCO/N=C(/c1cccnc1)c1cccc(C(F)(F)F)c1 [RIDOGREL] | 41 | – | 0.007 | –
